Reference: ChEMBL document CHEMBL1143242, “Specific small-molecule activator of Aurora kinase A induces autophosphorylation in a cell-free system” (J Med Chem, 2008)
Activity calls are given as the source filed them. The calls are words filed in the database; no cut-off is given here.

Tests used:
[1] = target: T1, Aurora kinase A (Homo sapiens) (UniProt O14965); experiment: Binding affinity to human AURA expressed in baculovirus in presence of anacardic acid
T1 sequence (whole entry): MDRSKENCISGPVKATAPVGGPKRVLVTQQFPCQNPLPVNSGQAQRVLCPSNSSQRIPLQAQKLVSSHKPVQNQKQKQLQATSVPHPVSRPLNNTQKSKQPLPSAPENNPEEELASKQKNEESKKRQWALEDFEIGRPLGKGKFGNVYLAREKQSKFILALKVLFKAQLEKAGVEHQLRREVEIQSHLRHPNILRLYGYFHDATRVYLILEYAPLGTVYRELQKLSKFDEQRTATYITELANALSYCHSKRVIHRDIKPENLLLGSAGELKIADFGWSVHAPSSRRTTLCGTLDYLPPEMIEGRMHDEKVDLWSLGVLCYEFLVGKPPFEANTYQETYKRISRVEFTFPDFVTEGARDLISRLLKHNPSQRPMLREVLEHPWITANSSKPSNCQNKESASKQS
How it was run: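 Baculovirus-expressed, C-terminally His6-tagged AURA purified on Ni-NTA. Intrinsic fluorescence quenching was read at 301 nm (excitation 280 nm), with inner-filter correction. Ka came from double-reciprocal FR and the Chipman method.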

[2] = target: T1, Aurora kinase A (Homo sapiens); experiment: Binding affinity to human AURA expressed in baculovirus
How it was run: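 Baculovirus-expressed, C-terminally His6-tagged AURA purified on Ni-NTA. Excitation was at 280 nm and quenching of intrinsic fluorescence was read at 301 nm, with inner-filter correction. FR came from a double-reciprocal plot, and Ka was calculated by the Chipman method.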

[3] = target: Aurora kinase B (Homo sapiens) (UniProt Q96GD4); experiment: Activation of human AURB mediated histone H3 phosphorylation by phosphoimager analyzer
Sequence of Aurora kinase B (Homo sapiens) (Q96GD4 whole entry): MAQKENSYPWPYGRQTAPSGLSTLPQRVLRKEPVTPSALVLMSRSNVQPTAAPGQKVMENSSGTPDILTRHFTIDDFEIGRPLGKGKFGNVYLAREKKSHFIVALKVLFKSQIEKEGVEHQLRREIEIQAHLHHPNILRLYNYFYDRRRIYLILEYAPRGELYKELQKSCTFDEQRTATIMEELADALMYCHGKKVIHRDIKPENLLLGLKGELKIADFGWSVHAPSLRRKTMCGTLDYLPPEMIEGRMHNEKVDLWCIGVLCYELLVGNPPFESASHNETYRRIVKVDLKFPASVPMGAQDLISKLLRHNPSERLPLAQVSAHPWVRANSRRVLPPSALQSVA
How it was run: (§1)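 Compound (5–50 µM, in DMSO) preincubated 5 min at 30 °C, then [γ-32P]ATP added for 10 min. 25% TCA precipitation, 15% SDS-PAGE, autoradiography; phosphoimager quantitation of relative intensity versus DMSO control.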

[4] = target: T1, Aurora kinase A (Homo sapiens); experiment: Activation of human AURA autophosphorylation activity
How it was run: (§2)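 Autophosphorylation read from the same gels: 1.5 µg histone H3 with AURA (40 ng) or AURB (120 ng) and [γ-32P]ATP, with or without compound at 25 and 50 µM in DMSO. Reactions precipitated with 25% TCA, resolved on 15% SDS-PAGE, then autoradiographed.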

[5] = target: T1, Aurora kinase A (Homo sapiens); experiment: Activation of human AURA activity expressed in baculovirus cells by time course assay
[6] = target: T1, Aurora kinase A (Homo sapiens); experiment: Activation of human AURA mediated histone H3 phosphorylation by phosphoimager analyzer; how it was run: as §1
[7] = target: T1, Aurora kinase A (Homo sapiens); experiment: Binding affinity to human AURA expressed in baculovirus in presence of ATP
[8] = target: Aurora kinase B (Homo sapiens) (UniProt Q96GD4); experiment: Activation of human AURB autophosphorylation activity; how it was run: as §2
[9] = target: T1, Aurora kinase A (Homo sapiens); experiment: Activation of human AURA assessed as histone H3 phosphorylation; how it was run: as §1
[10] = substrate: C=CC/C=C\C/C=C\CCCCCCCc1cccc(O)c1C(=O)O; experiment: Ratio of Kcat for human AURA to Km for human AURA
How it was run: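 AURA kinase assay with H3 substrate, with increasing [γ-32P]ATP (2.5–15 µM) in the presence of DMSO or 50 µM compound; 5 min 30 °C preincubation, 10 min reaction, TCA precipitation, PAGE and phosphoimager quantitation. Km, Vmax and kcat fitted from activity against ATP concentration.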

[11] = substrate: C=CC/C=C\C/C=C\CCCCCCCc1cccc(O)c1C(=O)O; experiment: Activity of human AURA expressed in baculovirus at 50 uM by phosphorimager analyzer; how it was run: as §1

Nc1ncnc2c1ncn2[C@@H]1O[C@H](COP(=O)(O)OP(=O)(O)OP(=O)(O)O)[C@@H](O)[C@H]1O
Ka [1]: 27.5 nM⁻¹
Ka [2]: 5.7 µM⁻¹

C=CC/C=C\C/C=C\CCCCCCCc1cccc(O)c1C(=O)O
Activity [3]: inactive
Activity [4]: Active
Activity [5]: Active
Activity [6]: Active
Ka [7]: 10.1 µM⁻¹
Activity [8]: inactive
Ka [2]: 5.2 µM⁻¹
Activity [9]: Dose-dependent effect

B1: Aurora kinase A (Homo sapiens), O14965 (protein)
chain: MDRSKENCISGPVKATAPVGGPKRVLVTQQFPCQNPLPVNSGQAQRVLCPSNSSQRIPLQAQKLVSSHKPVQNQKQKQLQATSVPHPVSRPLNNTQKSKQPLPSAPENNPEEELASKQKNEESKKRQWALEDFEIGRPLGKGKFGNVYLAREKQSKFILALKVLFKAQLEKAGVEHQLRREVEIQSHLRHPNILRLYGYFHDATRVYLILEYAPLGTVYRELQKLSKFDEQRTATYITELANALSYCHSKRVIHRDIKPENLLLGSAGELKIADFGWSVHAPSSRRTTLCGTLDYLPPEMIEGRMHDEKVDLWSLGVLCYEFLVGKPPFEANTYQETYKRISRVEFTFPDFVTEGARDLISRLLKHNPSQRPMLREVLEHPWITANSSKPSNCQNKESASKQS
kcat/Km [10]: 6990 M⁻¹ s⁻¹
Km [11]: 40.2 mM
Vmax [11]: 62.5 mmol/min/mg
kcat [11]: 282 s⁻¹
